Screens: PubChem BioAssay, several laboratories
Rad51 HR inh – blocks human Rad51 in homologous recombination. AID 1385. inhibition, % at 10 µM. hRad51 DNA strand exchange, fluorescence dequenching. Q06609. 200,000 tested, 0.085% active;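 active means inhibition above 40% at the single screening dose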;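 further: 0% = DMSO control wells and 100% = blanks with heterologous ssDNA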
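System: hRad51 filaments on single-stranded DNA; reagent: Fluorescein- and BHQ1-tagged 47-mer duplex; compound dosing: one concentration, 10 µM final; timing: filaments 15 min 37 °C, then compound 30 min; measured by: fluorescein emission 520 nm, excitation 485 nm; benchmarks: per-plate controls and blanks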
SKKanGAS inh – inhibitors of SKKanGAS S. pyogenes growth in kanamycin (SK-promoter or general growth effect); 300,000 tested, 1.3% active; inhibition, % at 7.5 µM; BacTiter-Glo, 6 h;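 active means mean replicate score, as percent of positive control median, at least 50; inconclusive means mean below 50 but one replicate at or above 50; inactive means mean and every replicate below 50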;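 further: strain carries kanamycin resistance gene driven by streptokinase promoter and grows in 40 µg/ml kanamycin; loss of luminescence reflects streptokinase promoter inhibition or plain growth inhibition; 0% = median of DMSO wells and 100% = positive control at its reference dose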
Autophagy mod – autophagy modulation, high-content screen; AID 463193; calls only at 10 µM (by protocol); 190,000 tested, 0.98% active; MEF GFP-LC3 puncta imaging; test concentration mostly 10 µM;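 active means percentage of spot-positive cells more than 3 SD above its plate mean, without a fluorescence outlier flag or 80% toxicity; inconclusive means no clear call, values can overlap the other calls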;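 further: spot-positive cell cutoff set from DMSO-treated cells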
Ins promoter up – MIN6 insulin promoter up-regulation; z-score at 5 µM; 190,000 tested, 0.3% active; MIN6 insulin promoter-GFP reporter, high-content imaging; hits give high values;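 active means z-score above 3 at 5 µM with at least 500 cells counted in the well; inconclusive means wells under 500 cells, flagged as cytotoxic or low count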
WT yeast gro inh – growth inhibition of WT yeast, mitochondrial fusion screen; AID 1362; 190,000 tested, 2.1% active; inhibition, % at 10 µM; mitochondrial fusion phenotypic screen, WT strain; in the data active means inhibition above about 58%; tested in S. cerevisiae
KCC2 mod – modulates chloride dependent transport by human KCC2; Q9H2X9; KCC2 cells, thallium flux FluoZin-2 fluorescence; B-score of Tl+ flux slope (higher = more flux/activation; lower = inhibition) at 10 µM; 190,000 tested, 2.2% active;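 active means thallium flux slope and its plate-corrected score both differing from the plate sample mean at a set confidence after two filtering rounds, in either direction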;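 further: slope of fluorescence scaled to starting intensity during 10 to 20 s after thallium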
Target sequence (Q9H2X9 whole entry, looked up): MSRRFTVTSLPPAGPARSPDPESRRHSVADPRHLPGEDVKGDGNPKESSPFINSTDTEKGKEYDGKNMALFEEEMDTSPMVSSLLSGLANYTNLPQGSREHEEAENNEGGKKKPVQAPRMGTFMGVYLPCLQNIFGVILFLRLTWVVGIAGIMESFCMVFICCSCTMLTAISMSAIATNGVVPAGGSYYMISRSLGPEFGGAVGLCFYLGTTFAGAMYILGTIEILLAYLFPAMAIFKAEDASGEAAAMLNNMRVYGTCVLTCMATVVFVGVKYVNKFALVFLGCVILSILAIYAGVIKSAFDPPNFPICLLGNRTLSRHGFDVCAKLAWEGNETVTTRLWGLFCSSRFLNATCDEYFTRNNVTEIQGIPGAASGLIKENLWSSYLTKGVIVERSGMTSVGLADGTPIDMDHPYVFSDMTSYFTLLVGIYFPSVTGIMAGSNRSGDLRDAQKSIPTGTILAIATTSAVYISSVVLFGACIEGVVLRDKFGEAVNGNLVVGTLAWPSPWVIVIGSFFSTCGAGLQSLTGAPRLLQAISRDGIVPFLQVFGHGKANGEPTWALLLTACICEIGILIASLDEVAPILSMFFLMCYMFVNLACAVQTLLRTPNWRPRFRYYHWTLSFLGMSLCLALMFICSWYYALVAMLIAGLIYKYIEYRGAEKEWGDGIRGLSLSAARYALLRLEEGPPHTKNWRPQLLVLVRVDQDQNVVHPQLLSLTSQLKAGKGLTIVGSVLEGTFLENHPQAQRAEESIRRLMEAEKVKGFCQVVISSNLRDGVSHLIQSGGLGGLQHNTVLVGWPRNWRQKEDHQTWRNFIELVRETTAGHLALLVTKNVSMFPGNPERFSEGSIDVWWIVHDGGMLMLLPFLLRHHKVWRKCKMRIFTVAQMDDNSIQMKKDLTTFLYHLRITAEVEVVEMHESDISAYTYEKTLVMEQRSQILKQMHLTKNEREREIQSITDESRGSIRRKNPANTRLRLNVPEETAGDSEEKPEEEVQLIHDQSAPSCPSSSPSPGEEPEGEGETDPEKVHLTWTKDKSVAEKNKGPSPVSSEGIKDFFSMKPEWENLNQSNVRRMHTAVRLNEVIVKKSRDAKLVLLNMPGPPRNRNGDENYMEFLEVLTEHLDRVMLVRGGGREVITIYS
KCC2 secondary – KCC2 (human) modulation, secondary assay; shares compounds with KCC2 mod; HEK293-KCC2, thallium flux, FluoZin2 fluorescence; hits give high values; normalised thallium flux (F/F0 slope) at 10 µM; 3,700 tested, 15% active;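 active means thallium flux slope above the same plate's solvent-only control mean plus 3 SD; inconclusive means the two replicate wells disagree; inactive means no significant difference from solvent-only control wells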
KCC2 bumet counter – bumetanide-insensitive thallium flux in KCC2 cells with ouabain, counter-screen. shares compounds with KCC2 mod. HEK293-KCC2 + bumetanide/ouabain, thallium flux FluoZin2; hits give high values. normalized thallium flux at 10 µM. 3,700 tested, 49% active;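 active means thallium entry rate above the same plate's blocked-transporter control wells by more than 3 SD; inconclusive means the two repeat wells disagree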;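 further: raw slope of fluorescence over initial fluorescence between 10 and 20 s after thallium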
KCC2 sec2 – KCC2 (human) modulation, second secondary assay. normalized thallium flux at 10 µM. HEK293-KCC2, thallium flux FluoZin2 fluorescence; actives lie on both sides; F/F0 rise rate, 10–20 s post-thallium. AID 1715. 3,700 tested, 23% active. shares compounds with KCC2 mod;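 active means thallium flux slope more than 3 SD above or below the plate's solvent-only control mean, mostly below; inconclusive means the two repeat wells disagreed; inactive means no significant shift from solvent-only controls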;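 further: raw slope with 0.1% DMSO as baseline and bumetanide as block control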
HEK counter1 – parental HEK flux effect, counter-screen; shares compounds with KCC2 mod; HEK293 parental cells, thallium flux FluoZin2, ouabain; baseline-ratio fluorescence slope, 10–20 s after thallium; thallium flux rate (normalised fluorescence) at 10 µM; 3,700 tested, 46% active;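 active means thallium flux rate significantly above the same plate's solvent-only control wells, beyond their mean plus 3 SD; inconclusive means the two replicate wells gave conflicting results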
KCC2 retest ouab – KCC2 (human) modulation, ouabain retest; shares compounds with KCC2 mod; HEK293-KCC2, thallium flux FluoZin2 fluorescence; bidirectional: low = inhibitor, high = activator; raw Tl+ flux slope (below DMSO = inhibition, above = activation) at 10 µM; 3,700 tested, 48% active; AID 1717;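 active means thallium flux slope beyond 3 SD from same-plate DMSO control mean in most replicates, usually higher, sometimes lower; inconclusive means repeat tests gave conflicting results; inactive means no significant difference from controls in most replicates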;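 further: slope of initial-normalized fluorescence between seconds 10 and 20 after thallium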
HEK counter2 – parental HEK flux effect, counter-screen 2; shares compounds with KCC2 mod; HEK293 parental, thallium flux FluoZin-2 fluorescence slope; thallium flux slope at 10 µM; 3,700 tested, 33% active;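 active means thallium flux slope above the same plate's solvent-control mean plus 3 SD in both duplicate wells; inconclusive means duplicate wells that disagreed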;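 further: run without ouabain in cells lacking the KCC2 cotransporter; slope of fluorescence scaled to its starting value between 10 and 20 s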
* = called active by the depositor; i = inactive; ? = inconclusive; · = not tested or not shown; + = active, no number. Sampled rows, rich in hits. Any-hit rate of the full collection: about 4.2%.

SMILES	Rad51 HR inh	SKKanGAS inh	Autophagy mod	Ins promoter up	WT yeast gro inh	KCC2 mod	KCC2 secondary	KCC2 bumet counter	KCC2 sec2	HEK counter1	KCC2 retest ouab	HEK counter2
CCc1nnc(NC(=O)C2CCCN(S(=O)(=O)c3ccccc3)C2)s1 (centres undefined)	6.5	-0.1	i	-0.67	11.8	·	?	0.00543	0.0298	0.00713	0.0192	0.0103
O=c1[nH]cnc2scc(-c3ccc(Br)cc3)c12	10.7	-10.4	i	-0.35	3.4	·	·	·	·	·	·	·
O=C(c1cc2c(s1)-c1ccccc1S(=O)(=O)C2)N1CCN(Cc2ccccc2)CC1	·	-5.7	i	0.63	12.9	-2.68	0.00623	0.00579	0.0277	0.00651	?	0.00932
COc1ccc(CNC(=S)NC(C)CCc2ccccc2)cc1 (centres undefined)	12.2	-7.0	i	-0.2	71.2*	-4.88*	0.00532*	?	?	0.00582*	0.0132*	0.00983
Cc1nnc(SCc2nc3sc4c(c3c(=O)[nH]2)CCCC4)[nH]c1=O	-11.1	15.4	i	0.63	-12.2	-0.246	·	·	·	·	·	·
C/C(=N/NC(=O)c1cccs1)c1ccco1	-3.4	2.6	i	0.5	3.8	4.7*	0.00856	0.0153*	0.0315	?	?	0.0109*
COc1cccc(C(=O)Nc2nnc(-c3ccc(F)cc3)o2)c1	7.8	91.2*	·	0.41	58.7	14.7*	0.00955*	0.0498*	0.0473*	0.0345*	0.0474*	0.0231*
CCOC(=O)C1CCN(C(=O)c2cc(C(C)(C)C)nn2Cc2ccccc2)CC1	4.2	0.7	·	0.32	·	-0.118	·	·	·	·	·	·
O=C(Nc1ccccc1-c1nc2ccccc2[nH]1)c1ccc(N2C(=O)CCC2=O)cc1	-5.2	1.1	i	-0.04	-0.8	0.262	·	·	·	·	·	·
O=C(OCc1ccccc1)C1=NNC2C(=O)N(Cc3ccccc3)C(=O)C12 (centres undefined)	15.4	-7.4	i	0.9	13.0	0.133	·	·	·	·	·	·
COc1cccc(-c2nnc(NC(=O)c3ccc4ncsc4c3)o2)c1	-16.7	69.4*	i	-0.25	46.5	8.84*	0.0131*	0.0383*	0.0324	0.0166*	0.0332*	?
O=C(NC(=S)Nc1ccc2oc(=O)ccc2c1)c1cc2ccccc2o1	17.2	-5.3	·	-0.03	·	35.1*	0.0163*	0.0487*	0.034	0.0366*	?	0.0172*
O=C(Nc1ccccc1OC(F)F)c1oc2ccccc2c1COc1ccccc1	-4.2	-7.9	i	-0.81	3.9	0.794	·	·	·	·	·	·
Cn1c(O)c(C2=c3ccccc3=NC2=O)[nH]c1=S	5.3	-23.8	i	0.07	5.4	27.4*	0.0154*	0.0614*	0.032	0.0306*	0.0427*	0.0139*
O=C(O)c1ccc(C=C(c2nc3ccccc3s2)c2nc3ccccc3s2)cc1	2.9	35.5	i	0.22	74.5*	-5.25*	0.00766	0.00681	0.0311	0.00621	0.0173	0.00951
COc1ccccc1N1CCN(C(=S)NC(=O)/C=C/c2ccc(F)cc2)CC1	·	-10.3	·	·	·	26.9*	0.00554	0.0394*	0.0336	0.0155*	0.0315*	0.0181*
O=C1c2ccc(-c3ccc4c(c3)C(=O)N(CCO)C4=O)cc2C(=O)N1CCO	-12.3	4.8	·	0.53	·	1.09	·	·	·	·	·	·
Clc1ccccc1-c1nnc2sc(C3COc4ccccc4O3)nn12 (centres undefined)	-5.7	·	i	-1.86	12.9	-0.15	·	·	·	·	·	·
CC(C)Cc1nnc(NC(=O)CCC(=O)NC2CC2)s1	·	4.7	·	·	·	·	·	·	·	·	·	·
Cc1ccsc1-c1nc(CN2CCCC2c2ccc(F)cc2)c(C)o1 (centres undefined)	-130.4	9.7	i	-0.13	16.0	0.225	·	·	·	·	·	·
FC(F)(F)c1ccc(Cl)c(NC(=S)N/N=C/c2ccccc2Cl)c1	1.5	-22.6	·	-2.38	·	5.44*	0.01	0.034*	0.0306	0.01*	?	0.00983
CCCCn1c(-c2csc3ccccc23)n[nH]c1=S	·	·	i	-0.77	25.8	4.75*	0.00679	0.0229*	?	0.0204*	0.0276*	0.0227*
O=C(Cc1ccccc1)N/N=C/c1ccc([N+](=O)[O-])s1	-6.6	10.1	i	0.06	21.1	·	0.00783	?	0.0313	?	0.02	?
CNc1nc(-c2ccc3c(c2)CCN3C(=O)c2ccccc2F)c(C)s1	16.8	9.9	i	·	7.5	-0.15	·	·	·	·	·	·
CCOc1ccc(S(=O)(=O)Nc2cccc(Cl)c2)cc1	-7.2	-2.8	i	·	·	-0.58	·	·	·	·	·	·
SMILES	Rad51 HR inh	SKKanGAS inh	Autophagy mod	Ins promoter up	WT yeast gro inh	KCC2 mod	KCC2 secondary	KCC2 bumet counter	KCC2 sec2	HEK counter1	KCC2 retest ouab	HEK counter2
O=c1oc2ccccc2c(NCc2cccc(F)c2)c1[N+](=O)[O-]	-4.2	-2.7	i	·	-8.0	·	0.00742	0.00568	0.0299	0.0066	0.0219*	0.0104
CN(C)CCCNC(=O)c1cc(S(=O)(=O)N2CCOCC2)ccc1F	4.5	-4.6	i	1.73	13.5	-0.101	·	·	·	·	·	·
CCOc1ccccc1C(=O)N(Cc1ccc(C)o1)C1CCS(=O)(=O)C1 (centres undefined)	·	0.8	·	·	·	·	·	·	·	·	·	·
NC(=O)C1CCN(C(=S)NCCc2ccccc2)CC1	-16.4	0.6	i	-0.09	-13.7	4.57*	0.00651	0.0052	0.0329	0.00902	0.0206	0.0116
O=C(Nc1nnc(C2=COCCO2)o1)c1ccc(Cl)cc1	3.4	25.6	i	-0.05	60.2*	8.51*	?	0.0258*	0.0294	0.0208*	0.0325*	?
CCSc1nnc(-c2cc(Br)ccc2N=Cc2c(C)[nH]n(-c3ccccc3)c2=O)c(=O)[nH]1	-13.6	28.6	i	0.14	17.4	4.6*	0.00671	0.0144*	0.0281	0.0133*	0.0203	0.012*
CCc1c(O)nc(SCC(=O)Nc2ccc(C)cc2)n(C2CCCCC2)c1=O	4.1	8.2	i	0.11	-8.0	·	0.00869	0.00555	0.0309	0.0073	0.0161*	0.0107
